{
  "source": "paper PMC3747594",
  "about": "(ACS Chemical Biology, 2013)",
  "key": {"[1]": {"biological_target": "T1, K2P2.1 (TREK-1) (Mus musculus, UniProt P97438)", "T1 sequence (P97438 1-411 isoform P97438-2)": "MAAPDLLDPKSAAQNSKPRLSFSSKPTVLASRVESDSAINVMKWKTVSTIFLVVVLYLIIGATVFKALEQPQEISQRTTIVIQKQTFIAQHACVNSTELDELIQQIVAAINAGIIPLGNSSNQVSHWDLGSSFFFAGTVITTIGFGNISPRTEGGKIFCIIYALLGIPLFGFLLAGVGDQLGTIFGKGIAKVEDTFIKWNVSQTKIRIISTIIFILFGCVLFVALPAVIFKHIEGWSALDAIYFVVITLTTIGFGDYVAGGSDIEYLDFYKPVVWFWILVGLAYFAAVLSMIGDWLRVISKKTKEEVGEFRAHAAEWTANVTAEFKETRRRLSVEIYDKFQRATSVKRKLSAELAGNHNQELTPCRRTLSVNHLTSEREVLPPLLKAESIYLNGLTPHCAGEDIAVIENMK", "assay": "Two-electrode voltage clamp in Xenopus oocytes, K2P2.1", "assay_type": "cell-based, Murine"}, "[2]": {"biological_target": "T1, K2P2.1 (TREK-1)", "assay": "Whole cell patch clamp in HEK-293T cells, K2P2.1", "assay_type": "cell-based, Murine"}, "[3]": {"biological_target": "T2, K2P2.1 (TREK-1) G137I (Mus musculus, UniProt P97438, G152I)", "T2 sequence (P97438 1-411 isoform P97438-2 G137I)": "T1 sequence (P97438 1-411 isoform P97438-2) with G137I", "assay": "Two-electrode voltage clamp in Xenopus oocytes, G137I mutant", "assay_type": "cell-based, Murine"}, "[4]": {"biological_target": "T3, K2P2.1 (TREK-1) W275S (Mus musculus, UniProt P97438, W290S)", "T3 sequence (P97438 1-411 isoform P97438-2 W275S)": "T1 sequence (P97438 1-411 isoform P97438-2) with W275S", "assay": "Two-electrode voltage clamp in Xenopus oocytes, W275S mutant", "assay_type": "cell-based, Murine", "procedure,_shortened": "(§1)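 Murine channel cDNAs in pGEMHE/pMO were expressed in Xenopus oocytes and recorded by two-electrode voltage clamp. Bath contained 2 mM [K+]o at pH 7.4. Currents were elicited by a −150 to 50 mV ramp from a −80 mV holding potential. Responses were normalized to basal channel activity and fit with a modified Hill equation (EC50, Imax/Imin, Hill coefficient H). Values are mean ± SD or SEM from ≥2 independent experiments.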"}, "[5]": {"biological_target": "T4, K2P2.1 (TREK-1)-3G (Mus musculus, UniProt P97438)", "T4 sequence (P97438 16-426)": "T1 sequence (P97438 1-411 isoform P97438-2) with M1V", "assay": "Two-electrode voltage clamp in Xenopus oocytes, 3G mutant", "assay_type": "cell-based, Murine"}, "[6]": {"biological_target": "T5, K2P10.1 (TREK-2) (Mus musculus, UniProt Q8BUW1)", "T5 sequence (Q8BUW1 1-535)": "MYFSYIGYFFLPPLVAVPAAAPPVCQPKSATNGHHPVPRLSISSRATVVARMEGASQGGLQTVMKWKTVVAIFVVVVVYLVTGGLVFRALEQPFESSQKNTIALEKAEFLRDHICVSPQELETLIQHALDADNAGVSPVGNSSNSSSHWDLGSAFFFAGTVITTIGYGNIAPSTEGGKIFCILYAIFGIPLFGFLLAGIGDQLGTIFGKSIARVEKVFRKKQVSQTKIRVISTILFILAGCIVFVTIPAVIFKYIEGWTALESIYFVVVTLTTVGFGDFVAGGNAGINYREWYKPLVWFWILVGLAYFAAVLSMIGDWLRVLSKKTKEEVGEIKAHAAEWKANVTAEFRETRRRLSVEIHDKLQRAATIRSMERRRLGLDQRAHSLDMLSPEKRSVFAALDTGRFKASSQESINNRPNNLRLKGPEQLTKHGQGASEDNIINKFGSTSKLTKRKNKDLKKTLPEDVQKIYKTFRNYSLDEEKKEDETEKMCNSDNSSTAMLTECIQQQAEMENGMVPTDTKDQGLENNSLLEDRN", "assay": "Two-electrode voltage clamp in Xenopus oocytes, K2P10.1", "assay_type": "cell-based, Murine", "procedure,_shortened": "as §1"}, "[7]": {"biological_target": "T6, K2P4.1 (TRAAK) (Mus musculus, UniProt O88454)", "T6 sequence (O88454 1-398)": "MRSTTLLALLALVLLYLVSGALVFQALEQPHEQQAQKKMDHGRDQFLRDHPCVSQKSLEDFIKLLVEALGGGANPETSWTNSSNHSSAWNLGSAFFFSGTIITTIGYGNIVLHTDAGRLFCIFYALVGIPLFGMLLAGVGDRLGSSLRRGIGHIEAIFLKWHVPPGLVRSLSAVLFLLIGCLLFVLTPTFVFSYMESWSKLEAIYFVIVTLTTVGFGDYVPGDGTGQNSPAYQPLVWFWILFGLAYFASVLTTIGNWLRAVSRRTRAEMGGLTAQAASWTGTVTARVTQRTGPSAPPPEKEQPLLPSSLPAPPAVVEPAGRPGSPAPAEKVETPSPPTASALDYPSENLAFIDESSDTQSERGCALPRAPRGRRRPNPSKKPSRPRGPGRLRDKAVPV", "assay": "Two-electrode voltage clamp in Xenopus oocytes, K2P4.1", "assay_type": "cell-based, Murine", "procedure,_shortened": "as §1"}, "[8]": {"biological_target": "K2P9.1 (TASK-3) (Mus musculus, UniProt Q3LS21)", "sequence (Q3LS21 whole entry)": "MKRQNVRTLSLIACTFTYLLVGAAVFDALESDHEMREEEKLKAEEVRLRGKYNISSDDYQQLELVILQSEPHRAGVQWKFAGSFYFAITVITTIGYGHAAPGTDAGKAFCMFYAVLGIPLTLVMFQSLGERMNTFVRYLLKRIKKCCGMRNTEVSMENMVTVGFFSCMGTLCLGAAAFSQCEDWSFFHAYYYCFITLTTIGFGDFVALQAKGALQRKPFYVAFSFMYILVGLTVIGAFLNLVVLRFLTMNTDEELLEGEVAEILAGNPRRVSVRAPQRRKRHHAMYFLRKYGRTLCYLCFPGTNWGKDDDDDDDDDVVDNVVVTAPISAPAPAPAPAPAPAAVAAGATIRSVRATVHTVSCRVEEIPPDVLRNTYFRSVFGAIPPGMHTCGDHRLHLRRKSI", "assay": "Two-electrode voltage clamp in Xenopus oocytes, K2P9.1", "assay_type": "cell-based, Murine", "procedure,_shortened": "as §1"}, "[9]": {"biological_target": "T7, K2P5.1 (TASK-2) (Mus musculus, UniProt F6V9U5)", "T7 sequence (F6V9U5 1-502)": "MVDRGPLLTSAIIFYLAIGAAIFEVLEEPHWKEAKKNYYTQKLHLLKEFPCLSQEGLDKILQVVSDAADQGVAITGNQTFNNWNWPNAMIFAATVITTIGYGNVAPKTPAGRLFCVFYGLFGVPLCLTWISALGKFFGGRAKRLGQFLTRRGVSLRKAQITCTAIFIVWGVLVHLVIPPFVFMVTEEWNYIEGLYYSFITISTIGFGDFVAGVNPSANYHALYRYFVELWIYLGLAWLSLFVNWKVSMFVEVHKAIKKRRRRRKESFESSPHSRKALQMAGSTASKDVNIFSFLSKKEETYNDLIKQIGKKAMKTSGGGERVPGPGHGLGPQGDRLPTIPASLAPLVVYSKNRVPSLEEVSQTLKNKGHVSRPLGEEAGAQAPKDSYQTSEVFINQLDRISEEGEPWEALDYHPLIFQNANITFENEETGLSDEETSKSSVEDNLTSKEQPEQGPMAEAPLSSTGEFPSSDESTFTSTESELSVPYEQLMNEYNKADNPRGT", "assay": "Two-electrode voltage clamp in Xenopus oocytes, K2P5.1", "assay_type": "cell-based, Murine", "settings": "at 100 μM compound", "procedure,_shortened": "as §1"}, "[10]": {"biological_target": "K2P3.1 (TASK-1) (Mus musculus, UniProt O35111)", "sequence (O35111 whole entry)": "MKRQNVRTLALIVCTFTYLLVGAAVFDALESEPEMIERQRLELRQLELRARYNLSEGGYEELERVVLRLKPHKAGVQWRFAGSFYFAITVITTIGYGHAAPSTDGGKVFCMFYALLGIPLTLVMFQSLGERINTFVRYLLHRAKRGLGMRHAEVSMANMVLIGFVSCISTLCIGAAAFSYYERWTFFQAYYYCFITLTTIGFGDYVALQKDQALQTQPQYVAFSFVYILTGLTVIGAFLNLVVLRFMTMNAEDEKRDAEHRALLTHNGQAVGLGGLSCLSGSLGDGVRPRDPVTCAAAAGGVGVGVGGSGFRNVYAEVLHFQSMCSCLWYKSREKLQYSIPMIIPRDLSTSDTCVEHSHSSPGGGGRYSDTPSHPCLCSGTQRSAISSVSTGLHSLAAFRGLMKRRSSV", "assay": "Two-electrode voltage clamp in Xenopus oocytes, K2P3.1", "assay_type": "cell-based, Murine", "settings": "at 100 μM compound", "procedure,_shortened": "as §1"}, "[11]": {"biological_target": "T8, K2P18.1 (TRESK) (Mus musculus, UniProt Q6VV64)", "T8 sequence (Q6VV64 1-394)": "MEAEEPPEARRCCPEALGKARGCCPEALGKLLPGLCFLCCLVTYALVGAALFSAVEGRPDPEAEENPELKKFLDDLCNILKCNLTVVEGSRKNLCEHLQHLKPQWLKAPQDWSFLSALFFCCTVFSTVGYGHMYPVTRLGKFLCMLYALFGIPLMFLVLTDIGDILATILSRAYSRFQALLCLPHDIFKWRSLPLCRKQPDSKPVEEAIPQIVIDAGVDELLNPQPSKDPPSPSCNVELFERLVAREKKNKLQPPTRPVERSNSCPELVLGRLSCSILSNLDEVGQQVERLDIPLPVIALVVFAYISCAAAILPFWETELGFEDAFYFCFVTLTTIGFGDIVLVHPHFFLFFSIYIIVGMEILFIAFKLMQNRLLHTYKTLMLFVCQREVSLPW", "assay": "Two-electrode voltage clamp in Xenopus oocytes, K2P18.1", "assay_type": "cell-based, Murine", "settings": "at 100 μM compound", "procedure,_shortened": "as §1"}, "[12]": {"biological_target": "Kv7.2 (KCNQ2) (Homo sapiens, UniProt O43526)", "sequence (O43526 whole entry)": "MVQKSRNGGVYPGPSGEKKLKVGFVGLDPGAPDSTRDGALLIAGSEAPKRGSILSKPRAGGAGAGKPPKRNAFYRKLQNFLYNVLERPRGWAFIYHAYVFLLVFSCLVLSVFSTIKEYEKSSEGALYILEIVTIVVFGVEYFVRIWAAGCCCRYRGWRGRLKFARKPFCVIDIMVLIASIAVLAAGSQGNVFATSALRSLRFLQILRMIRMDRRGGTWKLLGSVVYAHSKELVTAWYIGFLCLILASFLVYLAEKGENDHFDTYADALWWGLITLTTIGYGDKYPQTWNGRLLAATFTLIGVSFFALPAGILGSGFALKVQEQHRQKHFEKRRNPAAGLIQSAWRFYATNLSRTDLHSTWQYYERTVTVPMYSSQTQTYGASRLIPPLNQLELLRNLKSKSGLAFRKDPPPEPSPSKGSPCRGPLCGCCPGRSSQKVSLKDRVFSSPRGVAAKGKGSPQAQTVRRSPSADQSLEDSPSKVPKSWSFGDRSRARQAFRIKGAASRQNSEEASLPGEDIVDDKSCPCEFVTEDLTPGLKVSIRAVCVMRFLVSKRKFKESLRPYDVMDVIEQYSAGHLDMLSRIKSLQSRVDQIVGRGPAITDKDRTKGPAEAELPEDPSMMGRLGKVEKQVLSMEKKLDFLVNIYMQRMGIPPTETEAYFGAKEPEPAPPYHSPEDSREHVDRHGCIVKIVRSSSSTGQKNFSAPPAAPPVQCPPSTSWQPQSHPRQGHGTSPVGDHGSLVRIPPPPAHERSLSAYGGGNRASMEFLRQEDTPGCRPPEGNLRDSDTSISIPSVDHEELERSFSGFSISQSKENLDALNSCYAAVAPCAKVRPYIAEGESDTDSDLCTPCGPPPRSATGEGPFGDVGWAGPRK", "assay": "Two-electrode voltage clamp in Xenopus oocytes, Kv7.2", "assay_type": "cell-based", "settings": "at 100 μM"}, "[13]": {"biological_target": "T1, K2P2.1 (TREK-1)", "assay": "Excised membrane patches", "assay_type": "cell-based, Murine", "settings": "0 mV, 20 μM"}, "[14]": {"tested_on": "K2P2.1 (TREK-1)", "settings": "at 1.6 mM; cited from earlier work"}, "[15]": {"settings": "whole-cell, HEK-293T, 0 mV, 20 μM"}},
  "note": "Residue numbers refer to the chain shown, from its start. “And” between values parts separate entries of the source, which are not always exact repeats. Identical values can stand only once.",
  "data": [
    {"compound": "CC1(C)c2cc(Cl)ccc2N(CCc2nnn[nH]2)c2ccc(Cl)cc21", "note": "[ML67-33, 2,7-dichloro-9,9-dimethyl-10-[2-(1H-tetrazol-5-yl)-ethyl]-9,10-dihydro-acridine]", "values": [
      {"measurement": "improved potency (fold)", "setting": "[1]; EC50 compared to ML67-18", "result": 5, "unit": "fold"},
      {"measurement": "H (cooperativity coefficient from the Hill equation)", "setting": "[1]; Xenopus oocytes", "result": "3.6 ± 0.4"},
      {"measurement": "Emax (fold)", "setting": "[1]; Xenopus oocytes, at 100 μM compound", "result": "11.1 ± 0.4", "unit": "fold"},
      {"measurement": "Emax (fold)", "setting": "[1]; Xenopus oocytes, normalized to basal activity", "result": "11.1 ± 0.4 fold and ~11 fold"},
      {"measurement": "Emax (fold)", "setting": "[2]; HEK293 cells", "result": "11.4 ± 1.1", "unit": "fold"},
      {"measurement": "H (cooperativity coefficient from the Hill equation)", "setting": "[2]; HEK293 cells", "result": "2.3 ± 0.7"},
      {"measurement": "Emax", "setting": "[2]; HEK cells, at 100 μM", "result": "11.4 ± 1.1"},
      {"measurement": "half-maximal activation time (t1/2act)", "setting": "[2]; [15]", "result": "4.1 ± 0.5", "unit": "s"},
      {"measurement": "time of return to baseline following washout (t1/2wash)", "setting": "[2]; [15]", "result": "3.9 ± 0.5", "unit": "s"},
      {"measurement": "response to activation (in words)", "setting": "[3]", "result": "completely resistant"},
      {"measurement": "Emax (fold)", "setting": "[3]; at 150 μM", "result": "0.9 ± 0.1", "unit": "at 150 μM fold"},
      {"measurement": "Emax (fold)", "setting": "[4]", "result": "5.1 ± 0.6", "unit": "fold"},
      {"measurement": "H (cooperativity coefficient from the Hill equation)", "setting": "[4]", "result": "1.6 ± 0.7"},
      {"measurement": "EC50", "setting": "[5]", "result": "49.4 ± 1.1", "unit": "µM"},
      {"measurement": "H (cooperativity coefficient from the Hill equation)", "setting": "[5]", "result": "2.2 ± 0.4"},
      {"measurement": "Emax (fold)", "setting": "[6]", "result": "11.4 ± 1.8", "unit": "fold"},
      {"measurement": "H (cooperativity coefficient from the Hill equation)", "setting": "[6]", "result": "1.6 ± 0.6"},
      {"measurement": "Emax", "setting": "[6]; at 100 μM", "result": "11.4 ± 1.8"},
      {"measurement": "H (cooperativity coefficient from the Hill equation)", "setting": "[7]", "result": "1.8 ± 0.4"},
      {"measurement": "Emax (fold)", "setting": "[7]; at 100 μM compound", "result": "14.7 ± 1.12 fold and 14.7 ± 1.1 fold and 14.7 ± 1.1 ^d fold"},
      {"measurement": "Emax", "setting": "[8]; at 100 μM", "result": "1.7 ± 0.3"},
      {"measurement": "Emax (fold)", "setting": "[8]; at 150 μM", "result": "2.1 ± 0.4", "unit": "at 150 μM fold"},
      {"measurement": "Emax (fold)", "setting": "[9]", "result": "2.0 ± 0.1", "unit": "fold"},
      {"measurement": "Emax (fold)", "setting": "[10]", "result": "1.1 ± 0.0 fold and 1.1 ± 0.1 ^d fold"},
      {"measurement": "Emax (fold)", "setting": "[11]", "result": "0.9 ± 0.1 fold and 0.9 ± 0.1 ^d fold"},
      {"measurement": "effect on Kv7.2 (KCNQ2) (in words)", "setting": "[12]", "result": "no effect"},
      {"measurement": "t1/2act", "setting": "[13]; inside-out patch", "result": "10.8 ± 1.3", "unit": "s"},
      {"measurement": "t1/2wash", "setting": "[13]; inside-out patch", "result": "22.0 ± 5.1", "unit": "s"},
      {"measurement": "t1/2act", "setting": "[13]; outside-out patch", "result": "4.6 ± 0.9", "unit": "s"},
      {"measurement": "t1/2wash", "setting": "[13]; outside-out patch", "result": "3.1 ± 0.7", "unit": "s"}
    ]},
    {"compound": "ClC(Cl)Cl", "note": "[chloroform]", "values": [
      {"measurement": "reported activation (fold)", "setting": "[14]", "result": 5.5, "unit": "fold"}
    ]}
  ]
}
